According to ChEMBL document CHEMBL4342503, “Diazabicyclooctane Functionalization for Inhibition of β-Lactamases from Enterobacteria” (2020):
Activity calls are given as the source filed them. The calls are words filed in the database; no cut-off is given here.

Experiments:
[1] = system: Enterobacter cloacae; test: Inhibition of Enterobacter cloacae AmpC expressed in Escherichia coli BL21 DE3 assessed as K2/Ki ratio using nitrocefin as substrate by spectrophotometry
How it was run: (§1)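 His-tagged enzymes expressed in E. coli BL21(DE3) (IPTG 0.5 mM, 16°C, 18 h), purified by Ni-NTA and size exclusion in 25 mM Tris-HCl pH 7.5, 300 mM NaCl. Carbamoylation k2/Ki from progress curves, reporter nitrocefin 100 μM, 20°C, 100 mM MES pH 6.4; inhibitor up to 100 μM; ≥6 curves, ≥2 independent experiments.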

[2] = system: Escherichia coli; test: Antibacterial activity against Escherichia coli Top10 assessed as cefamandole MIC by CLSI protocol based method (reference value: 2 ug/ml); format: functional
How it was run: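 Broth microdilution in cation-adjusted Mueller-Hinton broth following CLSI. Strain carries a β-lactamase gene cloned in pTRC-99k (kanamycin marker); preculture in BHI with IPTG (500 μM) and kanamycin (50 μg/ml); IPTG (500 μM) also in plates to induce enzyme. β-Lactam MIC read with or without inhibitor at fixed 15 μM (4 μg/ml for avibactam; clavulanate 4 μg/ml). Median of five biological repeats from two independent experiments.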

[3] = system: Enterobacter cloacae; test: Inhibition of Enterobacter cloacae CTX-M-15 expressed in Escherichia coli BL21 DE3 assessed as K2/Ki ratio using nitrocefin as substrate by spectrophotometry; how it was run: as §1
[4] = system: Escherichia coli; test: Antibacterial activity against Escherichia coli Top10 without harboring AmpC assessed as cefotaxime MIC by CLSI protocol based method (reference value: 0.125 ug/ml); format: functional
[5] = system: Escherichia coli; test: Antibacterial activity against Escherichia coli Top10 without harboring OXA-48 assessed as ertapenem MIC by CLSI protocol based method (reference value: < 0.03 ug/ml); format: functional
[6] = system: Escherichia coli; test: Antibacterial activity against Escherichia coli Top10 harboring CTX-M-15 assessed as amoxicillin MIC by CLSI protocol based method (reference value: 2048 ug/ml); format: functional
[7] = system: Escherichia coli; test: Antibacterial activity against Escherichia coli Top10 harboring KPC-2 assessed as aztreonam MIC by CLSI protocol based method (reference value: 2048 ug/ml); format: functional
[8] = system: Escherichia coli; test: Antibacterial activity against Escherichia coli Top10 without harboring KPC-2 assessed as aztreonam MIC by CLSI protocol based method (reference value: 0.5 ug/ml); format: functional
[9] = system: Escherichia coli; test: Antibacterial activity against Escherichia coli Top10 harboring TEM1 assessed as cefamandole MIC by CLSI protocol based method (reference value: 2048 ug/ml); format: functional
[10] = system: Escherichia coli; test: Antibacterial activity against Escherichia coli Top10 without harboring CTX-M-15 assessed as amoxicillin MIC by CLSI protocol based method (reference value: 8 ug/ml); format: functional
[11] = Inhibition of TEM1 (unknown origin) expressed in Escherichia coli BL21 DE3 assessed as K2/Ki ratio using nitrocefin as substrate by spectrophotometry; how it was run: as §1
[12] = system: Escherichia coli; test: Antibacterial activity against Escherichia coli Top10 harboring AmpC assessed as cefotaxime MIC by CLSI protocol based method (reference value: 256 ug/ml); format: functional
[13] = Inhibition of KPC-2 (unknown origin) expressed in Escherichia coli BL21 DE3 assessed as K2/Ki ratio using nitrocefin as substrate by spectrophotometry; how it was run: as §1
[14] = Inhibition of OXA-48 expressed in Escherichia coli BL21 DE3 assessed as K2/Ki ratio using CENTA as substrate by spectrophotometry
How it was run: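 OXA-48 expressed in E. coli BL21(DE3) (IPTG 0.5 mM, 16°C, 18 h), purified by Ni-NTA and size exclusion. Carbamoylation k2/Ki by spectrophotometric progress curves with CENTA 100 μM as reporter, 20°C, 100 mM MES pH 6.4; inhibitor up to 100 μM; ≥6 curves from ≥2 independent experiments.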

[15] = system: Escherichia coli; test: Antibacterial activity against Escherichia coli Top10 harboring OXA-48 assessed as ertapenem MIC by CLSI protocol based method (reference value: 8 ug/ml); format: functional

SMILES	Ratio [1]	MIC [2]	Ratio [3]	MIC [4]	MIC [5]	MIC [6]	MIC [7]	MIC [8]	MIC [9]	MIC [10]	Ratio [11]	MIC [12]	Ratio [13]	Ratio [14]	MIC [15]
O=C1N2C[C@@H](CC[C@H]2Cn2cc(CN3CCOCC3)nn2)N1OS(=O)(=O)[O-].[Na+]	31 M⁻¹ s⁻¹	2 mg/L	100 M⁻¹ s⁻¹	0.125 mg/L	< 0.03 mg/L	64 mg/L	32 mg/L	0.25 mg/L	8 mg/L	8 mg/L	1200 M⁻¹ s⁻¹	128 mg/L	190 M⁻¹ s⁻¹	inactive	8 mg/L
NCCC(=O)Nc1ccc(-c2cn(C[C@@H]3CC[C@@H]4CN3C(=O)N4OS(=O)(=O)O)nn2)cc1.O=C(O)C(F)(F)F	28 M⁻¹ s⁻¹	2 mg/L	150 M⁻¹ s⁻¹	0.25 mg/L	< 0.03 mg/L	128 mg/L	64 mg/L	0.25 mg/L	32 mg/L	4 mg/L	940 M⁻¹ s⁻¹	64 mg/L	180 M⁻¹ s⁻¹	inactive	4 mg/L
O=C(NC1CCNCC1)[C@@H]1CC[C@@H]2CN1C(=O)N2OS(=O)(=O)[O-].[Na+]	15000 M⁻¹ s⁻¹	2 mg/L	960 M⁻¹ s⁻¹	0.125 mg/L	< 0.03 mg/L	16 mg/L	0.5 mg/L	0.25 mg/L	4 mg/L	2 mg/L	43000 M⁻¹ s⁻¹	0.25 mg/L	10000 M⁻¹ s⁻¹	inactive	8 mg/L
C[Si](C)(C)c1cn(C[C@@H]2CC[C@@H]3CN2C(=O)N3OS(=O)(=O)[O-])nn1.[Na+]	24 M⁻¹ s⁻¹	2 mg/L	400 M⁻¹ s⁻¹	0.125 mg/L	< 0.03 mg/L	1020 mg/L	512 mg/L	0.5 mg/L	64 mg/L	8 mg/L	370 M⁻¹ s⁻¹	64 mg/L	97 M⁻¹ s⁻¹	inactive	16 mg/L
CC(C)(C)OC(=O)NCc1cn(C[C@@H]2CC[C@@H]3CN2C(=O)N3OS(=O)(=O)[O-])nn1.[Na+]	51 M⁻¹ s⁻¹	2 mg/L	130 M⁻¹ s⁻¹	0.125 mg/L	< 0.03 mg/L	1020 mg/L	512 mg/L	0.25 mg/L	128 mg/L	8 mg/L	2800 M⁻¹ s⁻¹	128 mg/L	540 M⁻¹ s⁻¹	210 M⁻¹ s⁻¹	16 mg/L
CC(C)(C)OC(=O)N1CCC(c2cn(C[C@@H]3CC[C@@H]4CN3C(=O)N4OS(=O)(=O)[O-])nn2)CC1.[Na+]	29 M⁻¹ s⁻¹	2 mg/L	230 M⁻¹ s⁻¹	0.125 mg/L	< 0.03 mg/L	4100 mg/L	2050 mg/L	0.25 mg/L	256 mg/L	8 mg/L	1700 M⁻¹ s⁻¹	128 mg/L	830 M⁻¹ s⁻¹	210 M⁻¹ s⁻¹	16 mg/L
NCc1cn(C[C@@H]2CC[C@@H]3CN2C(=O)N3OS(=O)(=O)O)nn1.O=C(O)C(F)(F)F	16 M⁻¹ s⁻¹	4 mg/L	88 M⁻¹ s⁻¹	0.125 mg/L	< 0.03 mg/L	128 mg/L	32 mg/L	0.25 mg/L	4 mg/L	4 mg/L	3100 M⁻¹ s⁻¹	128 mg/L	120 M⁻¹ s⁻¹	inactive	8 mg/L
O=C([O-])[C@H]1/C(=C/CO)O[C@@H]2CC(=O)N21.[Na+] [CLAVULANIC ACID (SODIUM)]		2 mg/L		0.0625 mg/L	< 0.03 mg/L	2 mg/L	512 mg/L	0.5 mg/L	2 mg/L	8 mg/L		128 mg/L			8 mg/L
O=C(O)CCc1cn(C[C@@H]2CC[C@@H]3CN2C(=O)N3OS(=O)(=O)[O-])nn1.[Na+]	99 M⁻¹ s⁻¹	2 mg/L	110 M⁻¹ s⁻¹	0.25 mg/L	< 0.03 mg/L		256 mg/L	0.25 mg/L	32 mg/L	2 mg/L	720 M⁻¹ s⁻¹	64 mg/L	70 M⁻¹ s⁻¹	inactive	8 mg/L
O=C1N2C[C@@H](CC[C@H]2Cn2nccn2)N1OS(=O)(=O)[O-].[Na+]	200 M⁻¹ s⁻¹	2 mg/L	120 M⁻¹ s⁻¹	0.125 mg/L	< 0.03 mg/L	512 mg/L	512 mg/L	0.5 mg/L	16 mg/L	4 mg/L	2600 M⁻¹ s⁻¹	32 mg/L	350 M⁻¹ s⁻¹	150 M⁻¹ s⁻¹	8 mg/L
COCc1cn(C[C@@H]2CC[C@@H]3CN2C(=O)N3OS(=O)(=O)[O-])nn1.[Na+]	15 M⁻¹ s⁻¹	2 mg/L	120 M⁻¹ s⁻¹	0.125 mg/L	< 0.03 mg/L	256 mg/L	512 mg/L	0.5 mg/L	16 mg/L	8 mg/L	830 M⁻¹ s⁻¹	128 mg/L	18 M⁻¹ s⁻¹	inactive	16 mg/L
CN(C)Cc1cn(C[C@@H]2CC[C@@H]3CN2C(=O)N3OS(=O)(=O)[O-])nn1.[Na+]	20 M⁻¹ s⁻¹	2 mg/L	29 M⁻¹ s⁻¹	0.125 mg/L	< 0.03 mg/L	256 mg/L	64 mg/L	0.5 mg/L	32 mg/L	4 mg/L	780 M⁻¹ s⁻¹	64 mg/L	120 M⁻¹ s⁻¹	inactive	8 mg/L
